Test results taken from ChEMBL document CHEMBL4350999, “Enhanced tumor retention of NTSR1-targeted agents by employing a hydrophilic cysteine cathepsin inhibitor” (Eur J Med Chem, 2019).
Calls of active or inactive are those of the source. The calls are words filed in the database; no cut-off is given here.

Legend:
[1] = Stability of 177Lu labelled compound in human serum assessed as parent compound remaining at 37 degC after 3 hrs by RP-HPLC analysis; format: ADME, cell-free; details: read-out: Stability
Procedure, shortened: (§1)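 Radioconjugate (1.5 mCi, 55.5 MBq) was incubated in 300 μL human serum at 37 °C. At 1, 3 and 24 h, acetonitrile was added and samples were spun at 12,000×g for 5 min. Supernatant was dried under nitrogen, reconstituted in water and analyzed by radio-HPLC.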

[2] = Drug retention in liver of mouse xenografted with human HT-29 cells assessed as tissue-conjugate adduct formation at 29.6 MBq measured after 72 hrs using 177Lu labelled compound by SDS-PAGE analysis; format: ADME, tissue-based; details: in vivo
Procedure, shortened: (§2)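 HT-29 xenograft mice given 800 μCi (29.6 MBq) 177Lu conjugate i.v. and killed at 72 h. Tumor, liver and kidney homogenized in RIPA with protease inhibitor and supernatants run on SDS-PAGE autoradiography. Other supernatant aliquots filtered through 10 kDa MWCO devices to give the % macromolecule-associated radioactivity; n = 3.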

[3] = target: T1, Neurotensin receptor type 1 (Homo sapiens, UniProt P30989); experiment: Substrate activity at neurotensin receptor in human HT-29 cells assessed as reduction in drug uptake in presence of NTRS1 peptide N1 using Eu labelled compound measured at 2 hrs by lysotracker green staining based confocal microscopic analysis; format: cell-based; set-up: scale not given: the % may be the effect or the level left
Procedure, shortened: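 HT-29 cells (1.25 × 10^5/well) were given natEu-labeled conjugate (5 μM) with or without NTSR1 peptide N1 (20 μM) for 2 h at 37 °C. LysoTracker Green (100 nM) was added for 1 h. Cells were PBS washed, formaldehyde fixed and imaged by confocal microscopy (ex 405 and 488 nm). Mean pixel intensity was normalized to cell count.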

[4] = target: Cathepsin B (Homo sapiens, UniProt P07858); experiment: Inhibition of human liver cathepsin B assessed as second order rate constant using Z-Arg-Arg-AMC as substrate measured every 5 mins for 1 hr by fluorescence assay
Procedure, shortened: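 Human liver cathepsin B, 2 nM final, in 0.1 M phosphate pH 5.8 (1 mM EDTA, 2.7 mM DTT, 0.03% Brij35). Enzyme mixed with conjugate (1–500 nM final), then Z-Arg-Arg-AMC added (800 μM final); 37 °C. […] Biological triplicate.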

[5] = target: T2, Procathepsin L (Homo sapiens, UniProt P07711); experiment: Binding affinity to human liver cathepsin L assessed as protein-conjugate adduct formation incubated for 30 mins using 177Lu labelled compound by SDS-PAGE analysis
Procedure, shortened: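 Purified human liver CatB or CatL (3 nM) in 50 mM sodium acetate/1 mM EDTA pH 5.0 incubated 30 min with 177Lu conjugate (500,000 cpm) in Tris/MgCl2/DTT buffer pH 5.5, alone or with E-64 (10 μM) or N1 (20 μM). Mixtures heated 85 °C 2 min, run on 16% tris-glycine gel at 110 V for 90 min, and read by phosphor autoradiography.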

[6] = target: T2, Procathepsin L; experiment: Binding affinity to cathepsin L in human HT-29 cells assessed as intracellular adduct formation at 0.74 MBq incubated for 4 hrs using 177Lu labelled compound by SDS-PAGE analysis; format: cell-based; set-up: dose or concentration left out as unconfirmed
Procedure, shortened: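 HT-29 cells (1 × 10^6/well) incubated 4 h at 37 °C with 177Lu conjugate (20 μCi, 0.74 MBq) in 1 mL medium, with or without E-64 (10 μM) or NTSR1 peptide N1 (20 μM). Cells washed and refed; at set times cells pooled, RIPA-lysed with protease inhibitor. Lysates heated 85 °C 2 min, run on 16% tris-glycine SDS-PAGE, and phosphor autoradiography taken after 72 h exposure.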

[7] = target: T1, Neurotensin receptor type 1; experiment: Displacement of [177Lu] DOTA-beta-ala-[N-alpha-Me8, Dmt11, Tle12] NT6-13 from neurotensin receptor in human HT-29 cells incubated for 45 mins by gamma counter analysis; format: cell-based
Procedure, shortened: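 HT-29 cells (~1 × 10^6) in McCoy's 5A with HEPES and 2 mg/mL BSA, pH 7.4. Incubated 45 min at 37 °C with 177Lu-N1 (100,000 cpm) plus conjugate at 5 nM–1 μM. Cells washed, bound activity gamma-counted, IC50 obtained by nonlinear regression; biological triplicate.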

[8] = Stability of 177Lu labelled compound in human serum assessed as parent compound remaining at 37 degC after 1 hr RP-HPLC analysis; format: ADME, cell-free; details: read-out: Stability; procedure, shortened: as §1
[9] = Drug retention in tumor of mouse xenografted with human HT-29 cells assessed as conjugate adduct formation at 29.6 MBq measured after 72 hrs using 177Lu labelled compound by SDS-PAGE analysis; format: ADME, tissue-based, Neoplasm; details: in vivo; procedure, shortened: as §2
[10] = Ratio of drug uptake in SCID mouse xenograted with human HT-29 cells assessed as tumour retention to drug uptake in muscle of SCID mouse xenografted with human HT-29 cells measured after 24 hrs using 177Lu labelled compound; format: ADME, tissue-based, Tumor/Muscle
Procedure, shortened: (§3)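 Female SCID mice (5 weeks old) received s.c. flank HT-29 cells (5 × 10^6 in Matrigel). At ~80 mm3, two weeks later, mice were randomized and given 10 μCi (0.37 MBq) of purified 177Lu conjugate i.v. by tail vein. Mice were killed at 4, 24 or 72 h. Tissues were weighed and gamma counted as %ID/g, mean ± SD, n = 5. Tumor-to-tissue ratios were calculated.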

[11] = Ratio of drug uptake in SCID mouse xenograted with human HT-29 cells assessed as tumour retention to drug uptake in lung of SCID mouse xenografted with human HT-29 cells measured after 72 hrs using 177Lu labelled compound; format: ADME, tissue-based, Tumor/Lung; procedure, shortened: as §3
[12] = Ratio of drug uptake in SCID mouse xenograted with human HT-29 cells assessed as tumour retention to drug uptake in kidney of SCID mouse xenografted with human HT-29 cells measured after 24 hrs using 177Lu labelled compound; format: ADME, tissue-based, Tumor/Kidney; procedure, shortened: as §3
[13] = Ratio of drug uptake in SCID mouse xenograted with human HT-29 cells assessed as tumour retention to drug uptake in muscle of SCID mouse xenografted with human HT-29 cells measured after 72 hrs using 177Lu labelled compound; format: ADME, tissue-based, Tumor/Muscle; procedure, shortened: as §3
[14] = Ratio of drug uptake in SCID mouse xenograted with human HT-29 cells assessed as tumour retention to drug uptake in liver of SCID mouse xenografted with human HT-29 cells measured after 24 hrs using 177Lu labelled compound; format: ADME, tissue-based, Tumor/Liver; procedure, shortened: as §3
[15] = Ratio of drug uptake in SCID mouse xenograted with human HT-29 cells assessed as tumour retention to drug uptake in blood of SCID mouse xenografted with human HT-29 cells measured after 4 hrs using 177Lu labelled compound; format: ADME, tissue-based, Tumor/Blood; procedure, shortened: as §3
[16] = Ratio of drug uptake in SCID mouse xenograted with human HT-29 cells assessed as tumour retention to drug uptake in blood of SCID mouse xenografted with human HT-29 cells measured after 24 hrs using 177Lu labelled compound; format: ADME, tissue-based, Tumor/Blood; procedure, shortened: as §3
[17] = Ratio of drug uptake in SCID mouse xenograted with human HT-29 cells assessed as tumour retention to drug uptake in pancreas of SCID mouse xenografted with human HT-29 cells measured after 72 hrs using 177Lu labelled compound; format: ADME, tissue-based, Tumor/Pancreas; procedure, shortened: as §3
[18] = Ratio of drug uptake in SCID mouse xenograted with human HT-29 cells assessed as tumour retention to drug uptake in small intestine of SCID mouse xenografted with human HT-29 cells measured after 72 hrs using 177Lu labelled compound; format: ADME, tissue-based, Tumor/Small intestine; procedure, shortened: as §3
[19] = Ratio of drug uptake in SCID mouse xenograted with human HT-29 cells assessed as tumour retention to drug uptake in spleen of SCID mouse xenografted with human HT-29 cells measured after 4 hrs using 177Lu labelled compound; format: ADME, tissue-based, Tumor/Spleen; procedure, shortened: as §3

T2 sequence (P07711 114-333 limits assumed): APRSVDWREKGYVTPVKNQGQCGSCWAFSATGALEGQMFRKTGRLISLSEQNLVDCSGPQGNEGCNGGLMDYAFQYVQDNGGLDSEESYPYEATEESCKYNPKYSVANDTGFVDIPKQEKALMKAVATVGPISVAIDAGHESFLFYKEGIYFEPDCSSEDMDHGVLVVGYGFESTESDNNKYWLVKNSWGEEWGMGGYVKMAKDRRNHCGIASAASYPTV
T1 sequence (P30989 whole entry): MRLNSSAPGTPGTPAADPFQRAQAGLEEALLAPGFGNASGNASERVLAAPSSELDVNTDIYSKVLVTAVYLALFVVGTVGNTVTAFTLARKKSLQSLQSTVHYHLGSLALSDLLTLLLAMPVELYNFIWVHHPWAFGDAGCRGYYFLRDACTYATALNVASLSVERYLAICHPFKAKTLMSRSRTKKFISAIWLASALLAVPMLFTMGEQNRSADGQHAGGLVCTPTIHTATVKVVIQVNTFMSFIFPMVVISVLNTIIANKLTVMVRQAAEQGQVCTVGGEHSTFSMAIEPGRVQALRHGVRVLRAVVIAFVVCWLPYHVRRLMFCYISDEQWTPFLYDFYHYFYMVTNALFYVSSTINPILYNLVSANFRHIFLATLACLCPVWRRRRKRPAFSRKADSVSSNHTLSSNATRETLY

| remaining at 3 h [1] [%] | Drug uptake [2] | Activity [3] [%] | inhibition [4] | Activity [5] | Activity [6] | IC50 [7] [nM] | remaining at 1 h [8] [%] | Drug uptake [9] | K [4] [M⁻¹ s⁻¹] | Ratio [10] | Ratio [11] | Ratio [12] | Ratio [13] | Ratio [14] | Kp at 4 h [15] | Kp at 24 h [16] | Ratio [17] | Ratio [18] | Ratio [19] | SMILES |
| --- | --- | --- | --- | --- | --- | --- | --- | --- | --- | --- | --- | --- | --- | --- | --- | --- | --- | --- | --- | --- |
| 74.3 | Not Active | 65 | inactive | inactive | inactive | 63 | 84.7 | Not Active |  |  |  |  |  |  |  |  |  |  |  | Cc1cc(O)cc(C)c1C[C@H](NC(=O)[C@@H]1CCCN1C(=O)[C@H](CCCNC(=N)N)NC(=O)[C@H](CCCNC(=N)N)N(C)C(=O)[C@@H]1CCCN1C(=O)[C@H](CCCCN)NC(=O)[C@@H](CO)NC(=O)[C@@H](CO)NC(=O)[C@@H](CO)NC(=O)[C@H](Cc1cn(CCNC(=O)[C@H](CCCNC(=N)N)NC(=O)[C@H](CC(C)C)NC(=O)CCC(=O)O)nn1)NC(=O)CN1CCN(CC(=O)O)CCN(CC(=O)O)CCN(CC(=O)O)CC1)C(=O)N[C@H](C(=O)N[C@@H](CC(C)C)C(=O)O)C(C)(C)C |
| 65.6 | Active | 63.7 |  | Active | Active | 60 | 93.6 | Active | 67000 | 137 | 10 | 0.08 | 153 | 8.5 | 337 | 422 | 30 | 1.7 | 5 | Cc1cc(O)cc(C)c1C[C@H](NC(=O)[C@@H]1CCCN1C(=O)[C@H](CCCNC(=N)N)NC(=O)[C@H](CCCNC(=N)N)N(C)C(=O)[C@@H]1CCCN1C(=O)[C@H](CCCCN)NC(=O)[C@@H](CO)NC(=O)[C@@H](CO)NC(=O)[C@@H](CO)NC(=O)[C@H](Cc1cn(CCNC(=O)[C@H](CCCNC(=N)N)NC(=O)[C@H](CC(C)C)NC(=O)C2OC2C(=O)O)nn1)NC(=O)CN1CCN(CC(=O)O)CCN(CC(=O)O)CCN(CC(=O)O)CC1)C(=O)N[C@H](C(=O)N[C@@H](CC(C)C)C(=O)O)C(C)(C)C (stereo partly drawn) |
|  |  |  |  |  |  |  |  |  |  | 30 | 2.6 | 0.15 | 16 | 0.5 | 6.5 | 69 | 6.5 | 0.9 | 0.5 | Cc1cc(C)c(C(=O)OCC(=O)[C@H](CCCCNC(=O)CNC(=O)[C@@H](CO)NC(=O)[C@@H](CO)NC(=O)[C@@H](CO)NC(=O)Cn2cc(C[C@H](NC(=O)CN3CCN(CC(=O)O)CCN(CC(=O)O)CCN(CC(=O)O)CC3)C(=O)N[C@H](CO)C(=O)N[C@H](CO)C(=O)N[C@H](CO)C(=O)N[C@@H](CCCCN)C(=O)N3CCC[C@H]3C(=O)N(C)[C@@H](CCCNC(=N)N)C(=O)N[C@@H](CCCNC(=N)N)C(=O)N3CCC[C@H]3C(=O)N[C@@H](Cc3c(C)cc(O)cc3C)C(=O)N[C@H](C(=O)N[C@@H](CC(C)C)C(=O)O)C(C)(C)C)nn2)NC(=O)[C@H](Cc2ccccc2)NC(=O)OCc2ccccc2)c(C)c1 |
